Measurements from publication PMC6136352 (Journal of Enzyme Inhibition and Medicinal Chemistry, 2018).

Legend:
KG1a cells = assay: MTT cytotoxicity assay, KG1a; assay type: cell-based, human; conditions: for IC50: Homo sapiens, KG-1a, 72 h, read-out: IC50 KG1a
How it was run: (§1)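 Exponentially growing leukaemia lines were seeded at 1 × 10⁴ cells/well in supplemented RPMI 1640. After 24 h, test compounds were added over a concentration range for 72 h, with adriamycin as positive control. MTT (5 mg/ml stock) was added for 4 h. Plates were spun at 2000 rpm for 20 min, the supernatant replaced by DMSO, and absorbance read at 570 nm. IC50 was fitted; each value is the mean of three independent experiments.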

HL-60 cells = assay: MTT cytotoxicity assay, HL-60; assay type: cell-based; conditions: Homo sapiens, HL-60, 72 h, read-out: IC50 HL-60
How it was run: as §1

[1] = cited from earlier work
[2] = cited from earlier work; remark: listed apart in the source

Row | SMILES | IC50 (KG1a cells) | IC50 (HL-60 cells) | solubility [1] | stability in acidic and basic conditions [2] | drop of activity against KG1a than that against HL-60 (KG1a cells; ratio of IC50 values)
1 | C=C1C(=O)O[C@H]2[C@H]1CC/C(C)=C/CC[C@@]1(C)O[C@@H]21 [PTL, Parthenolide] | 6100 ± 1800 nM | 3800 ± 1200 nM | poor solubility | instability in both acidic and basic conditions | 
2 | COc1cccc2c1C(=O)c1c(O)c3c(c(O)c1C2=O)C[C@@](O)(C(=O)CO)C[C@@H]3O[C@H]1C[C@H](N)[C@H](O)[C@H](C)O1 [ADR, adriamycin] | 750 ± 50 nM | 22 ± 5 nM |  |  | 34 folds
